Test results reported in paper PMC3822283 (Nature structural & molecular biology, 2013).
One block for each molecule: values may come before it.

What was measured:
p38α [1] = conditions: time resolved FRET, non phospho p38α; ref Zhang et al., 2005; cited from earlier work
[2] = target: [p38α:TAB1(1-438)]complex (Mus musculus, UniProt P47811); test: ITC binding to [p38α:TAB1
p38α [3] = target: T1, p38α (Mus musculus, UniProt P47811); test: ITC binding to p38α; conditions: for association with p38α by ITC (in words): p38α alone, non phospho
[4] = system: isolated perfused mouse hearts; test: contractile function of isolated perfused mouse hearts
In short: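 Langendorff hearts from male C57BL/6 mice (pentobarbital 300mg/kg i.p., heparin 150 units) perfused at 80 mmHg with KHB (95% O2/5% CO2, 37°C). LV balloon EDP set 2-8 mmHg, paced 600 bpm. Inclusion required LVDP ≥60 mmHg and flow 1.5-3.5 ml/min. After 30 min baseline, coded TAT-TAB1 peptides at 15μM recirculated 15 min in 20 mL KHB. Preliminary runs used three concentrations (n=2). Two-way repeated-measures ANOVA, Bonferroni.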

IRp38α = IRp38α co-expressed with TAB1 in HEK293 cells; format: cell-based; conditions: Fig. 1c
In short: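 HEK293 cells were co-transfected with TAB1 and either p38α (HA-tagged, WT) or the gatekeeper mutant IRp38α, then exposed to BIRB793. p38 and TAB1 phosphorylation were read by immunoblot: dual-phospho p38 (Thr180/Tyr182) 1:4,000, total p38 1:15,000, overnight at 4 °C, ECL detection. Quantitation is from three independent transfections as mean ± s.d., analysed by one-way ANOVA with Bonferroni.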

[5] = system: p38 in wild-type (WT) hearts; test: p38 dual phosphorylation during global myocardial ischemia, WT hearts; conditions: WT mouse hearts, global ischemia 5, 10 and 15 mins; 10 μM
[6] = system: p38 in hearts expressing the p38α Thr106Met gatekeeper mutant (IRα); test: p38 activity during global myocardial ischemia, IRα hearts; conditions: IRα mouse hearts, global ischemia 5, 10 and 15 mins; 10 μM
p38α [7] = test: co-transfection of HEK293 cells with TAB1 and p38α, p38 phosphorylation; format: cell-based
p38 [8] = test: p38 dual phosphorylation in isolated perfused mouse hearts; conditions: 15 mins exposure; immunoblot, Fig. 6g
p38 [9] = test: p38 activation in adult rat ventricular myocytes; format: cell-based; conditions: ARVMs; peptides fused to TAT; immunoblot, Fig. 6c
In short: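 Rat ventricular myocytes were washed in M199 with penicillin, streptomycin, 2mM L-carnitine, 5mM creatine and 5mM taurine, pelleted at 100 g for 2 min and plated on laminin at 37°C in 5% CO2. After 1 h, non-adherent cells were removed and TAT-TAB1(371-416) peptides (WT, A/B mutant, scrambled) added in fresh medium. Immunoblots used dual-phospho p38 (Thr180/Tyr182; 1:4,000) and total p38 (1:15,000) antibodies, with ECL detection. One-way ANOVA, Bonferroni.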

[10] = system: isolated adult rat cardiac myocytes; test: viability of adult rat ventricular myocytes; format: cell-based; conditions: ARVMs, later time points; peptides fused to TAT
In short: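 Laminin-plated adult rat ventricular myocytes in supplemented M199 at 37°C in 5% CO2 were exposed to fluorescein (FAM)-labelled TAT-TAB1(371-416) peptides. They were imaged by confocal microscopy at later time points. Cell death was scored as a rounded cell appearance with homogeneous distribution of the fluorescein label.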

p38α [11] = target: T1, p38α; test: co-expression of p38α and TAB1 in E. coli, p38α phosphorylation; format: cell-based; conditions: western blot; Fig. 1d, 5d; inhibitors 10 μM
In short: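 Mouse p38α and TAB1 (full-length, 1-438 or 1-418) were co-expressed in E. coli from dual vectors, with p38α in the first MCS and TAB1 in the second. Controls were empty vector and p38α alone.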

[12] = peptides fused to TAT, 15 μM, 15 min, recirculated, n=5 mouse hearts per group

Molecule: Nc1ncnc2c1ncn2[C@@H]1O[C@H](COP(=O)(O)OP(=O)(O)OP(=O)(O)O)[C@@H](O)[C@H]1O [ATP]
Kd (p38α [1]): 13 ± 5.5 mM

Molecule: Nc1ncnc2c1ncn2[C@@H]1O[C@H](CO[P@](=O)(O)O[P@](=O)(O)O[P@@](=O)(O)S)[C@@H](O)[C@H]1O [ATPγS]
Kd [2]: 0.0053 mM
affinity for p38α in the presence of TAB1(1-438) (in words) ([2]; ITC, 1:1 stoichiometry): low μM affinity
association with p38α by ITC (in words) (p38α [3]): no measurable association by ITC

Molecule: Cc1ccc(-n2nc(C(C)(C)C)cc2NC(=O)Nc2ccc(OCCN3CCOCC3)c3ccccc23)cc1 [BIRB796, reference compound]
inhibition of p38α on effects of perfusion with TAB1(371-416) (WT) ([4]; LVDP and coronary flow, numbers per group WT=7 and WT+I=5, Fig. 6h): attenuates the effects of perfusion with TAB1(371-416)
pattern of phosphorylation on inhibitor exposure, IRp38α coexpressed with TAB1 (IRp38α): altered

Molecule: C[S+]([O-])c1ccc(-c2nc(-c3ccncc3)c(-c3ccc(F)cc3)[nH]2)cc1 (stereo not shown) [SB203580]
sensitivity of p38 dual phosphorylation to inhibitor [5]: sensitive
p38 activity (phosphorylation of TAB1 and HSP27) with inhibitor [6]: p38 remained active
effect of inhibitor on TAB1-enhanced p38α dual phosphorylation (p38α [7]; WTp38α, HEK293 cells, Fig. 1b): SB203580-sensitive

maximum concentration that did not cause discernible contractile dysfunction ([4]; isolated mouse heart, preliminary experiments): 15 µM
Molecule: GYGRKKRRQRRRGEMSQPTPTPAPGGRVYPVSAPASSAQSTSKTSVTLSLGAPSQGQMV [TAT-TAB1(371-416A/B)]

Molecule: GYGRKKRRQRRRGEMSQPTPTPAPGGRVYPVSVPYSSAQSTSKTSVTLSLVMPSQGQMV [TAT-TAB1(371-416)]
coronary flow ([4]; 15 μM, 15 min, recirculated, n=5 mouse hearts per group): reduction in coronary flow
developed pressure [4, 12]: marked reduction in developed pressure
end-diastolic pressure [4, 12]: elevation in the end-diastolic pressure
p38 dual phosphorylation in perfused hearts (p38 [8]): p38 dual phosphorylation
p38 activation (p38 [9]): caused p38 activation
cell death [10]: cell death

association with p38α by ITC (in words) (p38α [3]): no binding was detected
Molecule: TAB1(371-416A/B) (EMSQPTPTPAPGGRVYPVSAPASSAQSTSKTSVTLSLGAPSQGQMV)
p38 activation (p38 [9]): but not TAB1(371-416A-B) caused p38 activation

p38α phosphorylation on co-expression in E. coli (p38α [11]): enhanced
Molecule: TAB1: TGF-β-activated protein kinase 1 (TAK1) binding protein 1, scaffold protein (EMSQPTPTPAPGGRVYPVSVPYSSAQSTSKTSVTLSLVMPSQGQMV)
p38α dual phosphorylation on co-expression in HEK293 cells (p38α [7]; western blot, three independent transfections): enhanced p38α dual phosphorylation

−TΔS (p38α [3]; 25°C, ΔG = ΔH-TΔS): 5.1 kcal/mol
B1: TAB1(1-438): recombinant mouse TAB1(1-438), N-terminal HexaHistidine tag and TEV site (protein)
chain: MAAQRRSLLQSEQQPSWTDDLPLCHLSGVGSASNRSYSADGKGTESHPPEDNWLKFRSENNCFLYGVFNGYDGNRVTNFVAQRLSAELLLGQLNTEHTEADVRRVLLQAFDVVERSFLESIDDALAEKASLQSQLPEGVPQHQLPPQYQKILERLKALEREISGGAMAVVAVLLNSKLYVANVGTNRALLCKSTVDGLQVTQLNMDHTTENEDELFRLSQLGLDAGKIKQMGVICGQESTRRIGDYKVKYGYTDIDLLSAAKSKPIIAEPEIHGAQPLDGVTGFLVLMSEGLYKALEAAHGPGQANQEIAAMIDTEFAKQTSLDAVAQAVVDRVKRIHSDTFASGGERAKFCPRHEDMTLLVRNFGYPLGEMSQPTPTPAPGGRVYPVSVPYSSAQSTSKTSVTLSLVMPSQGQMVNGSHSASTLDEATPTLTNQSPT
association with p38α by ITC (in words) (p38α [3]): binding affinity in the low micromolar range
